Data reported in ChEMBL document CHEMBL1137388, “A novel class of potent nonglycosidic and nonpeptidic pan-selectin inhibitors” (2006).
Calls of active or inactive are those of the source. The rule behind the calls is not given here.

Legend:
[1] = biological target: T1, L-selectin (Homo sapiens) (UniProt P14151); assay: Inhibition of sLex binding to L-selectin at 500 uM relative to control by glyco-ELISA assay
T1 sequence (whole entry): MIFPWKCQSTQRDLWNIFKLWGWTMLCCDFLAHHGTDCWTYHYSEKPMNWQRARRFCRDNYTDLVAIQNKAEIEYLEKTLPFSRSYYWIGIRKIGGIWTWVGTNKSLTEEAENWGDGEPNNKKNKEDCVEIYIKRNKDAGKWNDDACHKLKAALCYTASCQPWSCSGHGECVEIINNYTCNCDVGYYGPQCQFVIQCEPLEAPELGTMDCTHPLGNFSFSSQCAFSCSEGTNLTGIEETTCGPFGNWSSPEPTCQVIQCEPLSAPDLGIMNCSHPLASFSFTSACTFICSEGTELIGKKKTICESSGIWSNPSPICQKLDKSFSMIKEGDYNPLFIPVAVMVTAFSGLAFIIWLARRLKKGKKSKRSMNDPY
Summary of the method: (§1)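 Cell-free competitive binding assay. The named selectin is immobilized on microtiter plates, and compound plus sLex-tyrosine sulfate on biotinylated polyacrylamide are added. After incubation, bound ligand is detected by streptavidin-peroxidase, OD 414 nm, with empty-plate absorbance subtracted. Wells coated only with sLex define 0%; EDTA (blocks Ca2+-dependent binding) defines 100% inhibition.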

[2] = Inhibition of MM6 cell adhesion to BAEC at 100 uM relative to control by static assay; format: functional
Summary of the method: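 BAEC monolayers (passage 1-3, 7 days after seeding) stimulated with 20 ng/mL TNFα for 4 or 16 h, test agent in DMSO or vehicle for 20 min at 37 °C/5% CO2. After washing, leukocytes added at 1 × 10^6 cells/mL for 30 min at 37 °C. Non-adherent cells washed off, adherent cells counted microscopically. TNFα-stimulated adhesion set to 100%. Single concentration, 100 µM.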

[3] = biological target: T2, P-selectin (Homo sapiens) (UniProt P16109); assay: Inhibition of sLex binding to P-selectin at 500 uM relative to control by glyco-ELISA assay; summary of the method: as §1
T2 sequence (whole entry): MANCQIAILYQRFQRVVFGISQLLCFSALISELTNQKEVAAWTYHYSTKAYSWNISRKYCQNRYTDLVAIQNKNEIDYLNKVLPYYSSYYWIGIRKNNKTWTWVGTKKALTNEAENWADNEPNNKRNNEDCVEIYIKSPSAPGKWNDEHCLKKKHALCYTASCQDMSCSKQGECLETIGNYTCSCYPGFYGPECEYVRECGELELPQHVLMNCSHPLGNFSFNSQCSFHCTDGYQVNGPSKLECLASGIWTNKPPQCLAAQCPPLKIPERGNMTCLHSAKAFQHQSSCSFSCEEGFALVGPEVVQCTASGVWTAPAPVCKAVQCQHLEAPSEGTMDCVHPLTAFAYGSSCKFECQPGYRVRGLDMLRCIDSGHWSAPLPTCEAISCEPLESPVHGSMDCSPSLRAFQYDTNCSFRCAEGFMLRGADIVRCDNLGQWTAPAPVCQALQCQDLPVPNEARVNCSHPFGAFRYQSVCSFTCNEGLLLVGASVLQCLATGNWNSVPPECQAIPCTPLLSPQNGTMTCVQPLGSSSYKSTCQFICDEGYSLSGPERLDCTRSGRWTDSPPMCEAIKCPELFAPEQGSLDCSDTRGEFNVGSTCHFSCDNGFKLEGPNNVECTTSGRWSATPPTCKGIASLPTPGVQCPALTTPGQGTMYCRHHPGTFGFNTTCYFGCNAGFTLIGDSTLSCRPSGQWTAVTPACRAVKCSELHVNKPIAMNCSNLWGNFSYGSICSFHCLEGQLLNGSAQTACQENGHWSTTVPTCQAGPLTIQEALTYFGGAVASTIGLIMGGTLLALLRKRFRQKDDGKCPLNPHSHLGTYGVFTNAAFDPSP

[4] = biological target: T3, E-selectin (Homo sapiens) (UniProt P16581); assay: Inhibition of sLex binding to E-selectin at 100 uM relative to control by glyco-ELISA assay; summary of the method: as §1
T3 sequence (whole entry): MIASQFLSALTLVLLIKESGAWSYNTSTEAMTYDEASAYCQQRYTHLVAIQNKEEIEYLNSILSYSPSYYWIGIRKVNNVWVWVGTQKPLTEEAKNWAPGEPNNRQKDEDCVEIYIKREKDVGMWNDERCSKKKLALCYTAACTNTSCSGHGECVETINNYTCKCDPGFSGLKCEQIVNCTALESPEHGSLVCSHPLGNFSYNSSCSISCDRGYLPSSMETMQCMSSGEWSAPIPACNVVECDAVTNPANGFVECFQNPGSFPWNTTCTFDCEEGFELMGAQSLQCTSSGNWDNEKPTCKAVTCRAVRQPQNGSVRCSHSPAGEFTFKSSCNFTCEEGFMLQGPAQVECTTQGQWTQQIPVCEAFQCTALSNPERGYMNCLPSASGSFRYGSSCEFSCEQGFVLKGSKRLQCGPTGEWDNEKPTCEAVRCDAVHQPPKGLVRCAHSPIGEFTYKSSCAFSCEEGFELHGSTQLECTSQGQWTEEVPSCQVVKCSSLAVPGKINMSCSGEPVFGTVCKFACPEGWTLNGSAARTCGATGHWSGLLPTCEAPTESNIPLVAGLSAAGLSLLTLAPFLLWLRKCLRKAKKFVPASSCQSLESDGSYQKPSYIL

AEC = assay: Viability of BAEC by Roche-XTT assay relative to control; format: functional, Bos taurus; design: concentration or dose not given beside the values
Summary of the method: (§2)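 XTT assay: metabolically active cells convert yellow tetrazolium XTT to orange formazan. Untreated control viability set to 100%. Cells were BAEC or MM6 as named in each line; MM6 tested at 100 µM.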

[5] = Viability in ATP-lite assay relative to control; format: functional; design: concentration or dose not given beside the values
MONO-MAC-6 [6] = assay: Viability of MM6 cells at 100 uM by Roche-XTT assay relative to control; format: functional, Homo sapiens; summary of the method: as §2
[7] = biological target: T3, E-selectin (Homo sapiens); assay: Inhibition of sLex binding to E-selectin at 500 uM relative to control by glyco-ELISA assay; summary of the method: as §1
MONO-MAC-6 [8] = assay: Viability of MM6 cells at 50 uM by Roche-XTT assay relative to control; format: functional, Homo sapiens
[9] = biological target: T2, P-selectin (Homo sapiens); assay: Inhibition of sLex binding to P-selectin at 100 uM relative to control by glyco-ELISA assay; summary of the method: as §1
[10] = biological target: T1, L-selectin (Homo sapiens); assay: Inhibition of sLex binding to L-selectin at 100 uM relative to control by glyco-ELISA assay; summary of the method: as §1
Mus musculus [11] = assay: Reduction in proteose peptone-induced PMN extravasation in C57BL/J mouse peritonitis model at 50 mg/kg, ip; format: functional; design: scale not given: the % may be the effect or the level left; settings: route intraperitoneal
Summary of the method: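 Male C57BL/6 mice received 100 µL of a 50 mg/mL compound suspension in corn oil ip, or vehicle, then 1 h later 3 mL of 3% proteose peptone ip. Peritoneal leukocytes were lavaged at 6 h with cold HBSS/5 mM EDTA and stained with PE-conjugated anti-PMN, MOMA-2 and anti-CD2 antibodies. Cells were classified by scatter and fluorescence. Mean ± SEM, n = 4.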

Mus musculus [12] = assay: Reduction in proteose peptone-induced PMN extravasation in C57BL/J mouse peritonitis model at 100 mg/kg; format: functional, organism-based; design: dose 100 mg/kg

Compound | inhibition [1] [%] | inhibition at 100 µM [2] [%] | inhibition [3] [%] | inhibition [4] [%] | Activity (AEC) [%] | Activity [5] [%] | Activity (MONO-MAC-6 [6]) [%] | also measured
CCCCCCCCCCOc1cc(OCCCCCCCCCC)cc(OCCCCCCON=C(c2ccc(Cl)cc2)c2ccc(Cl)cc2)c1 | 5 | 24 | 2 | 2 | – | – | – | –
CCCCCCCCCCOc1cc(OCCCCCCCCCC)cc(OCCCCCC(=O)N(Cc2ccc(C(=O)O)cc2)c2ccc(C(=O)O)cc2)c1 | 50 | 56 | 49 | – | 36 | – | – | –
CCCCCCCCCCOc1cccc(OCCCCCC(=O)N(Cc2ccc(C(=O)O)cc2)c2cccc(C(=O)O)c2)c1 | 103 | 70 | 103 | 42 | 20 | 4 | 101 | –
CCCCCCCCCCOc1cccc(OCCCCCC(=O)N(Cc2ccc(C(=O)OC)cc2)c2ccc(C(=O)OC)cc2)c1 | 75 | 26 | 78 | 65 | – | 68 | 80 | –
O=C(O)c1ccc(N(C(=O)CCCCCBr)c2ccc(C(=O)O)cc2)cc1 | 6 | 4 | 12 | 5 | – | – | – | –
CCCCCCCCCCOc1cccc(OCCCCCC(=O)N(Cc2ccc(C(=O)O)cc2)c2ccc(C(=O)O)cc2)c1 | – | 93 | – | – | 100 | – | – | –
CCCCCCCCCCOc1cc(OCCCCCCCCCC)cc(OCCCCCCN(Cc2ccc(C(=O)O)cc2)c2ccc(C(=O)O)cc2)c1 | – | 100 | – | – | – | – | 10 | –
CCCCCCCCCCOc1cccc(OCCCCCC(=O)N(Cc2ccc(C(=O)OC)cc2)c2cccc(C(=O)OC)c2)c1 | 86 | 45 | 79 | 18 | 99 | 62 | 98 | –
CCCCCCCCCCOc1cc(OCCCCCCCCCC)cc(OCCCCCC(=O)N(c2ccc(C(=O)OC)cc2)c2ccc(C(=O)OC)cc2)c1 | 16 | 10 | 16 | – | – | – | – | inhibition [7]: 5%
O=C(O)c1ccc(N(C(=O)CCCCCBr)c2cccc(C(=O)O)c2)cc1 | 5 | 2 | 19 | – | 75 | – | – | –
CCCCCCCCCCOc1cc(OCCCCCCCCCC)cc(OCCCCCC(=O)N(Cc2ccc(C(=O)O)cc2)c2cccc(C(=O)O)c2)c1 | 92 | 82 | 95 | 43 | 46 | 0 | 11 | –
CCCCCCCCCCOc1cc(OCCCCCCCCCC)cc(OCCCCCC(=O)N(c2ccc(C(=O)O)cc2)c2cccc(C(=O)O)c2)c1 | 53 | – | 58 | – | – | – | – | –
CCCCCCCCCCOc1cc(OCCCCCCCCCC)cc(OCCCCCC(=O)N(Cc2ccc(C(=O)OC)cc2)c2ccc(C(=O)OC)cc2)c1 | 26 | 26 | 27 | – | – | – | – | –
CCCCCCCCCCOc1cccc(OCCCCCCON=C(c2ccc(C(=O)O)cc2)c2ccc(C(=O)O)cc2)c1 | – | 67 | – | – | 40 | – | – | Activity (MONO-MAC-6 [8]): 12%
CCCCCCCCCCOc1cc(OCCCCCCCCCC)cc(OCCCCCCN(c2ccc(C(=O)O)cc2)c2ccc(C(=O)O)cc2)c1 | 82 | 107 | 81 | 94 | 102 | 77 | 112 | inhibition [9]: 35%; inhibition [10]: 41%; Activity (Mus musculus [11]): 44%
CC(=O)N[C@H]1[C@H]([C@H](O)[C@H](O)CO)O[C@@](O[C@H]2[C@@H](O)[C@@H](CO)O[C@@H](O[C@@H]([C@H](O[C@@H]3O[C@@H](C)[C@@H](O)[C@@H](O)[C@@H]3O)[C@H](C=O)NC(C)=O)[C@H](O)CO)[C@@H]2O)(C(=O)O)C[C@@H]1O [SIALYL LEWIS X] | – | 41 | – | – | – | – | – | Activity (Mus musculus [12]): inactive
CCCCCCCCCCOc1cc(OCCCCCCCCCC)cc(OCCCCCCN(Cc2ccc(C(=O)OC)cc2)c2ccc(C(=O)OC)cc2)c1 | – | 61 | – | – | 111 | – | 5 | –
CCCCCCCCCCOc1cc(OCCCCCCCCCC)cc(OCCCCCCO/N=C(/c2ccc(C(=O)O)cc2)c2cccc(C(=O)O)c2)c1 | 50 | 100 | 34 | – | – | – | – | –
CCCCCCCCCCOc1cc(OCCCCCCCCCC)cc(OCCCCCC(=O)N(c2ccc(C(=O)OC)cc2)c2ccc(C(=O)OC)c(C(=O)OC)c2)c1 | 95 | 115 | 90 | – | 90 | 58 | 50 | inhibition [7]: 73%
CCCCCCCCCCOc1cc(OCCCCCCCCCC)cc(OCCCCCCON=C(c2ccc(C(=O)O)cc2)c2ccc(C(=O)O)cc2)c1 | 6 | 90 | 2 | – | 110 | – | 84 | –
